Results on twelve molecules are retold here after ChEMBL document CHEMBL3352527, “Phosphorus-nitrogen compounds. Part 29. Syntheses, crystal structures, spectroscopic and stereogenic properties, electrochemical investigations, antituberculosis, antimicrobial and cytotoxic activities and DNA interactions of ansa-spiro-ansa cyclotetraphosphazenes” (2014).

Assay [1] has as its system Escherichia coli. Put plainly: Antimicrobial activity against Escherichia coli ATCC 25922 after 18 hrs by agar well diffusion assay. The format is functional. The method, boiled down: (§1)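 Bacteria were grown to exponential phase in nutrient broth at 37 °C for 18 h and adjusted to 10^8 cfu/mL against McFarland density. The culture suspension was mixed into the medium and poured into plates with 6.0 mm wells. Each well received 50 of the compound solution in DMSO. Inhibition zone diameter was read in mm; the value is the mean of three experiments.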

The subject of assay [2] is Bacillus cereus. Nature of the assay: Antimicrobial activity against Bacillus cereus NRRL-B-3711 after 18 hrs by agar well diffusion assay. The class given is functional. The method in brief: as §1
For orientation: Agar diffusion results depend on both activity and mobility in agar.

In assay [3] the test system is Bacillus spizizenii. Put plainly: Antimicrobial activity against Bacillus subtilis ATCC 6633 after 18 hrs by agar well diffusion assay. The format is functional. The method in brief:
as §1

Assay [4] has as its system MCF7. Nature of the assay: Cytotoxicity against human MCF7 cells assessed as reduction in cell viability at 1 mg/ml after 24 hrs by MTT assay. The format is functional. The method, boiled down:
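Cells were exposed to compounds for 24 h, then to MTT for 4 h. Formazan was dissolved in DMSO and absorbance read at 540 nm. Relative viability (%) was determined, with cisplatin as positive control.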

Assay [5] deals with Escherichia coli. Put plainly: Binding affinity to Escherichia coli pBR322 plasmid DNA assessed as retardation of electrophoretic migration of supercoiled form I DNA at 312 to 5000 uM after 24 hrs by agarose gel electrophoresis. The method, boiled down:
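pBR322 plasmid DNA was incubated with the compounds at 37 °C for 24 h in the dark. Mixtures were run on a 1% agarose gel in TAE buffer (pH 8.0) for 3 h at 60 V. Mobility of supercoiled form I and nicked form II DNA was compared with untreated plasmid.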

The test system of assay [6] is Bacillus spizizenii. Put plainly: Antimicrobial activity against Bacillus subtilis ATCC 6633 at 2500 uM after 18 hrs by agar well diffusion assay. The class given is functional. The following applies: ATCC 6633, 18 h, read-out: DIZ. The method, boiled down:
as §1

The test system of assay [7] is Escherichia coli. Put plainly: Antimicrobial activity against Escherichia coli ATCC 25922 at 10 ug after 18 hrs by agar well diffusion assay. The format is functional. The following applies: ATCC 25922, 18 h, read-out: DIZ. The method in brief:
(§2)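 Agar-well diffusion with ampicillin and chloramphenicol as reference antibacterials. Bacteria were grown to exponential phase in nutrient broth at 37 °C for 18 h and adjusted to 10^8 cfu/mL against McFarland density. The suspension was mixed into medium and poured into plates, and 6.0 mm wells were cut. After incubation, inhibition zone diameter was read in mm. Values are the mean of three experiments.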

Assay [8] relates to Bacillus cereus. Put plainly: Antimicrobial activity against Bacillus cereus NRRL-B-3711 at 10 ug after 18 hrs by agar well diffusion assay. The class given is functional. Particulars: NRRL-B-3711, 18 h, read-out: DIZ. The method in brief: as §2
The subject of assay [9] is Escherichia coli. Nature of the assay: Antimicrobial activity against Escherichia coli ATCC 35218 at 10 ug after 18 hrs by agar well diffusion assay. The class given is functional, organism-based.
The test system of assay [10] is Bacillus spizizenii. Nature of the assay: Antimicrobial activity against Bacillus subtilis ATCC 6633 at 10 ug after 18 hrs by agar well diffusion assay. The format is functional. Particulars: ATCC 6633, 18 h, read-out: DIZ. The method in brief: as §2
For assay [11], the system named is Pseudomonas aeruginosa. Put plainly: Antimicrobial activity against Pseudomonas aeruginosa ATCC 27853 at 10 ug after 18 hrs by agar well diffusion assay. Particulars: ATCC 27853, 18 h, read-out: DIZ. The format is functional. The method in brief:
as §2

The test system of assay [12] is Staphylococcus aureus. Put plainly: Antimicrobial activity against Staphylococcus aureus ATCC 25923 at 10 ug after 18 hrs by agar well diffusion assay. The format is functional. Particulars: ATCC 25923, 18 h, read-out: DIZ. The method, boiled down: as §2
Assay [13] has as its system Escherichia coli. Put plainly: Antimicrobial activity against Escherichia coli ATCC 25922 at 30 ug after 18 hrs by agar well diffusion assay. The format is functional. The following applies: ATCC 25922, 18 h, read-out: DIZ. The method in brief: as §2
Assay [14] relates to Bacillus cereus. Put plainly: Antimicrobial activity against Bacillus cereus NRRL-B-3711 at 30 ug after 18 hrs by agar well diffusion assay. Particulars: NRRL-B-3711, 18 h, read-out: DIZ. The format is functional. The method, boiled down:
as §2

Assay [15] deals with Escherichia coli. Nature of the assay: Antimicrobial activity against Escherichia coli ATCC 35218 at 30 ug after 18 hrs by agar well diffusion assay. Particulars: ATCC 35218, 18 h, read-out: DIZ. The format is functional. The method, boiled down: as §2
For assay [16], the system named is Bacillus spizizenii. Nature of the assay: Antimicrobial activity against Bacillus subtilis ATCC 6633 at 30 ug after 18 hrs by agar well diffusion assay. The class given is functional. Particulars: ATCC 6633, 18 h, read-out: DIZ. The method in brief: as §2
The test system of assay [17] is Staphylococcus aureus. Put plainly: Antimicrobial activity against Staphylococcus aureus ATCC 25923 at 30 ug after 18 hrs by agar well diffusion assay. The format is functional. Particulars: ATCC 25923, 18 h, read-out: DIZ. The method, boiled down:
as §2

Assay [18] relates to Pseudomonas aeruginosa. Put plainly: Antimicrobial activity against Pseudomonas aeruginosa ATCC 27853 at 30 ug after 18 hrs by agar well diffusion assay. The class given is functional. The following applies: ATCC 27853, 18 h, read-out: DIZ. The method, boiled down:
as §2

For assay [19], the system named is Candida albicans. Put plainly: Antimicrobial activity against Candida albicans ATCC 10231 at 50 ug after 18 hrs by agar well diffusion assay. The format is functional. Particulars: ATCC 10231, 18 h, read-out: DIZ.
The subject of assay [20] is Candida tropicalis. Put plainly: Antimicrobial activity against Candida tropicalis ATCC 13803 at 50 ug after 18 hrs by agar well diffusion assay. The format is functional. The following applies: ATCC 13803, 18 h, read-out: DIZ.

Calls of active or inactive are those of the source. The rule behind the calls is not given here.

On to `C1CC2(CCN1)OCCO2`, for which the results for the “diameter of the inhibition zone (DIZ)” value in assay [1], in assay [2] and in [3] were 11 mm, 13 mm and 12 mm, respectively.

`[K+].[K+].[O-]c1ccccc1CNCCCNCc1ccccc1[O-]`: the figures for the “diameter of the inhibition zone (DIZ)” value in [1] and in [2] were 10.3 mm and 11 mm, respectively.

Regarding `Cl[P@@]12=NP34=N[P@](Cl)(=NP(N5CCCCC5)(N5CCCCC5)=N1)Oc1ccccc1CN3CCN4Cc1ccccc1O2` (mixture of isomers), in [4], the Activity was 40%. The result in [5] was Active.

Take `Cl[P@@]12=NP34=N[P@](Cl)(=NP(N5CCC6(CC5)OCCO6)(N5CCC6(CC5)OCCO6)=N1)Oc1ccccc1CN3CCCN4Cc1ccccc1O2` (mixture of isomers): the outcome in [4] was inactive.

Turning to `ClP12=NP34=N[P@](Cl)(=NP(N5CCCCC5)(N5CCCCC5)=N1)Oc1ccccc1CN3CCCN4Cc1ccccc1O2` (single isomer, unassigned), in assay [4], the Activity came out at 40%. Further, the zone of inhibition at 2500 µM in assay [6] worked out at 9 mm. Also, in [5], the outcome was Active.

For the molecule `ClP12=NP34=NP(Cl)(=NP(N5CCC6(CC5)OCCO6)(N5CCC6(CC5)OCCO6)=N1)Oc1ccccc1CN3CCCN4Cc1ccccc1O2` (single isomer, unassigned), the outcome in assay [4] was inactive. For the same molecule, the zone of inhibition at 2500 µM in assay [6] was determined as 7 mm.

As to `ClP12=NP(N3CCC4(CC3)OCCO4)(N3CCC4(CC3)OCCO4)=N[P@@]3(Cl)=N[P@]4(=N1)N(CCN4Cc1ccccc1O3)Cc1ccccc1O2` (single isomer, unassigned), the outcome in [4] was inactive.

For `ClP12=NP34=N[P@](Cl)(=NP(N5CCC6(CC5)OCCO6)(N5CCC6(CC5)OCCO6)=N1)Oc1ccccc1CN3CCN4Cc1ccccc1O2` (single isomer, unassigned), the result in [4] was inactive.

`CC1(C)S[C@@H]2[C@H](NC(=O)[C@H](N)c3ccccc3)C(=O)N2[C@H]1C(=O)O` [AMPICILLIN]: the zone of inhibition at 10 µg/disc in assay [7] was 20.3 mm; in assay [8], 10 mm; in assay [10], 30.3 mm; in assay [11], 28 mm; in assay [12], 35 mm. In addition, the “diameter of the inhibition zone (DIZ)” value in assay [9] was “inactive”.

For `O=C(N[C@H](CO)[C@H](O)c1ccc([N+](=O)[O-])cc1)C(Cl)Cl` [CHLORAMPHENICOL], the zone of inhibition at 30 µg/disc in [13] is 26.6 mm; in assay [14], 23.4 mm; in assay [15], 10.5 mm; in [16] it was 31 mm; in assay [17], 29.6 mm; in assay [18] it was 21.9 mm.

For `CC(=O)N1CCN(c2ccc(OCC3COC(Cn4ccnc4)(c4ccc(Cl)cc4Cl)O3)cc2)CC1` (stereo unspecified) [KETOCONAZOLE], the zone of inhibition at 50 µg/disc came out at 30 mm in assay [19] and 29 mm in assay [20].

On to `C1CCNCC1` [PIPERIDINE], for which the “diameter of the inhibition zone (DIZ)” value in [1] is 11 mm; in [2] it was 13 mm.
